Measurements collected from several papers.
Lines come from different studies, so protocols differ.
Target: Mitogen-activated protein kinase 8 (MAPK8, Homo sapiens, UniProt P45983)

Compound | effect on | mode | method | concentration | measurement | result
C#Cc1cnc(Nc2ccnc(CO)c2)nc1Nc1ccccc1S(C)(=O)=NC#N (stereo not drawn) | cell-free assay |  |  | 1 µM | remaining signal | 54%
C=CC(=O)N1CCC([C@@H]2CCNc3c(C(N)=O)c(-c4ccc(Oc5ccccc5)cc4)nn32)CC1 | enzyme activity | inhibitor |  | 1 µM | inhibition | 21%
Cc1ccc(NC(=O)c2ccnc(C(F)(F)F)c2)cc1-c1cc(OCCO)nc(N2CCOCC2)c1 | binding |  |  | 1 µM | remaining binding | 80%
N#Cc1ccc(NC(=O)Nc2ccccc2)cc1 | cell-free assay |  | competition with immobilised ligand | 25 µM | remaining binding | 78%
CO[C@@H]1[C@H](N(C)C(=O)c2ccccc2)C[C@H]2O[C@]1(C)n1c3ccccc3c3c4c(c5c6ccccc6n2c5c31)C(=O)NC4 | enzyme activity | inhibitor |  | 1 µM | inhibition | 22%
C#Cc1cc(-c2cc(Nc3nc(N[C@@H](C)c4ccc(F)cn4)ncc3Cl)n[nH]2)ccc1C=O | enzyme activity | inhibitor |  | 0.2 µM | inhibition | 9.62%
C[C@H]1CC[C@H](n2c3cnccc3c3cnc(Nc4ccc5c(n4)CCN(C(=O)CO)C5)nc32)CC1 | binding |  |  | 1 µM | remaining binding | 7%
CCCCC(=O)Nc1ccc(-c2ccc3ncn(CCC)c(=O)c3c2)cn1 | binding |  | competition with immobilised ligand | 0.5 µM | remaining binding | 52%
C1=C/COCc2cc(ccc2OCCN2CCCC2)Nc2nccc(n2)-c2cccc(c2)COC/1 | cell-free assay |  |  | 0.1 µM | remaining signal | 12%
